According to ChEMBL document CHEMBL1148290, “Synthesis of flexible sulfur-containing heteroarotinoids that induce apoptosis and reactive oxygen species with discrimination between malignant and benign cells” (2004):

Assays:
Format in all cases: functional
[1] = system: Caov-3 cell line; experiment: Efficacy is growth inhibition activity at 10 uM concentration relative to the maximum activity observed for 4-HPR with Caov-3 cell line
Summary of the method: (§1)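 Cells seeded at 1000 cells/well; next day retinoids added from DMSO stocks (DMSO ≤0.01% final; solvent-only controls) to final 1, 4, 7 and 10 μM, handled under subdued light. After 3 days, living cells quantitated by MTS/PMS reduction read at OD490 in linear range (0.1–0.6); triplicate wells averaged, percent growth inhibition calculated versus solvent controls.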

[2] = system: SK-OV-3; experiment: Efficacy is growth inhibition activity at 10 uM concentration relative to the maximum activity observed for 4-HPR with SK-OV-3 cell line; summary of the method: as §1
[3] = system: Caov-3 cell line; experiment: Potency of compound was determined from ability to inhibit the growth of ovarian carcinoma cell line Caov-3; summary of the method: as §1
[4] = system: OVCAR-3; experiment: Efficacy is growth inhibition activity at 10 uM concentration relative to the maximum activity observed for 4-HPR with OVCAR-3 cell line; summary of the method: as §1
[5] = system: SK-OV-3; experiment: Potency of compound was determined from ability to inhibit the growth of ovarian carcinoma SK-OV-3 cell line; summary of the method: as §1
[6] = system: OVCAR-3; experiment: Potency of compound was determined from ability to inhibit the growth of ovarian carcinoma OVCAR-3 cell line; summary of the method: as §1

| SMILES | Efficacy [1] [%] | Efficacy [2] [%] | Potency [3] [µM] | Efficacy [4] [%] | Potency [5] [µM] | Potency [6] [µM] |
| --- | --- | --- | --- | --- | --- | --- |
| CCOC(=O)c1ccc(NC(=O)Nc2ccc3c(c2)C(C)(C)CC(C)(C)S3)cc1 | 63.7 | 71.8 | 7 | 160.4 | 4.1 | 3.9 |
| Cc1cc2c(cc1/N=C(\S)Nc1ccc(S(N)(=O)=O)cc1)C(C)(C)CC(C)(C)S2 | 30.3 | 67.7 | 0.9 | 90 | 6.9 | 4.4 |
| CCOC(=O)c1ccc(NC(=O)Nc2cc3c(cc2C)SC(C)(C)CC3(C)C)cc1 | 54.9 | 75.7 | 10.2 | 107 | 7.2 | 4.7 |
| CC1(C)CC(C)(C)c2cc(N/C(S)=N/c3ccc(S(N)(=O)=O)cc3)ccc2S1 | 16.7 | 50.5 | 7 | 74.1 | 7.8 | 4.4 |
| CCOC(=O)c1ccc(N/C(S)=N/c2ccc3c(c2)C(C)(C)CC(C)(C)S3)cc1 | 38.1 | 64.9 | 4.6 | 133.8 | 3.9 | 3.9 |
| CCOC(=O)c1ccc(N/C(S)=N/c2cc3c(cc2C)SC(C)(C)CC3(C)C)cc1 | 37.4 | 85.4 | 4 | 114.4 | 4.4 | 4.4 |
| Cc1cc([N+](=O)[O-])ccc1/N=C(\S)Nc1ccc2c(c1)C(C)(C)CC(C)(C)S2 | 52.1 | 78.4 | 7.4 | 149.5 | 3.9 | 3.7 |
| CC1=C(/C=C/C(C)=C/C=C/C(C)=C/C(=O)Nc2ccc(O)cc2)C(C)(C)CCC1 [FENRETINIDE] | 100 | 100 | 3.7 | 100 | 8.2 | 6.9 |
| CC1(C)CC(C)(C)c2cc(NC(=S)Nc3ccc([N+](=O)[O-])cc3)ccc2S1 [SHETA-2] | 89.2 | 69.1 | 3.7 | 155.2 | 0.2 | 1 |
